A selection: hits, their analogues and other compounds. The true share with any hit is near 2.9%.
CaV13 FRET inh – Primary screen for inhibitors of IQ motif and Ca2+-dependent inactivation inhibitor domain binding in CACNA1D, Förster resonance energy transfer in living cells, …; HEK cells, CFP/YFP FRET ICDI-IQ, plate reader, 10 min; percent FRET-ratio fall versus neutral wells; actives 0.098% (n = 340,000); inhibition, % at 12.3 µM; AID 743397;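 active = mean replicate inhibition of at least 30% and at least 1% of replicates passing that level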
ADAM17 inh – ADAM17 inhibitors, primary screen, biochemical, QFRET. actives 0.83% (n = 370,000). Disintegrin and metalloproteinase domain-containing protein 17 (Homo sapiens), P78536. inhibition, % at 6.95 µM. recombinant ADAM17, EDANS/DABCYL FRET peptide cleavage;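 active = inhibition above the mean of compounds lying between control limits plus 3 SD, set per campaign, cut at about 8.5% in these data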
ADAM10 inh – human ADAM10 inhibitors, primary screen, biochemical, QFRET, HTS | actives 0.62% (n = 370,000) | recombinant ADAM10, EDANS/DABCYL FRET peptide cleavage, 3 h | inhibition, % at 7 µM | AID 720582, 2013 | Disintegrin and metalloproteinase domain-containing protein 10 (Homo sapiens), O14672;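 active = inhibition above a per-campaign cutoff equal to the mean of compounds falling between control-based bounds plus 3 SD, cut at about 20% in these data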
Target sequence (O14672 214-748 limits assumed): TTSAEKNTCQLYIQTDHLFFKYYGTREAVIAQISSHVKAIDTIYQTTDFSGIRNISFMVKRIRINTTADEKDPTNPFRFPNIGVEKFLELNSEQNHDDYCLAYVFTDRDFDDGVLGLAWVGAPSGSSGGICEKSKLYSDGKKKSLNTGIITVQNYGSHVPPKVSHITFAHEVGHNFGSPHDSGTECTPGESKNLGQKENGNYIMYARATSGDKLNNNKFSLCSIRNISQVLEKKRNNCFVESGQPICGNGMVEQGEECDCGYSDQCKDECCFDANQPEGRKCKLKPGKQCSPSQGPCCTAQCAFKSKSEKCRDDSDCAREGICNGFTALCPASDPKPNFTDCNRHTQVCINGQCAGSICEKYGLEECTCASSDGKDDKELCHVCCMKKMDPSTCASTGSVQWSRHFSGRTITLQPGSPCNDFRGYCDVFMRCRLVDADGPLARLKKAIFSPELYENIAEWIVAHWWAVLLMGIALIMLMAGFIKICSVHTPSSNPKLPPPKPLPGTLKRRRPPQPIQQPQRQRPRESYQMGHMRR
Arr AP2 block – inhibitors of beta-arrestin/AP2 binding, primary screen, biochemical, GPCR trafficking, flow cytometry; beta-arrestin 1 C-terminal peptide binding to AP2 beta2-adaptin appendage (human); FITC-arrestin peptide / GST-AP2 beads; AP2 beta2 appendage carries R879A mutation; inhibition, % at 10 µM; actives 0.31% (n = 340,000); AID 504490, 2011;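 active = inhibition above a set limit, near 3 SD of compounds lacking own fluorescence, cut at about 54% in these data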
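System: GST-AP2 R879A glutathione beads. Medium: PBS with 0.05% Tween 20 and 0.1% BSA. Also added: FITC-arrestin peptide, 50 nM. Incubation: 12 min plus 1 h, RT. Measured by: high-throughput flow cytometry of beads, ex 488, em 535 nm. Evaluation: percent drop in bead-associated FITC signal.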
CendR NRP1 mod – modulators of CendR peptide binding to NRP-1, primary screen, biochemical, fluorescence polarization, uHTS; FAM-RPARPAR peptide binding to NRP-1; inhibition, % at 25 µM; actives 0.85% (n = 360,000);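 active = inhibition or corrected inhibition above about 18%, plus a signal ratio from 0.5 to 1.5, limit read from the data, passing the limit was not always enough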
FAS-TE inh – FAS thioesterase domain inhibitors, primary screen, biochemical, fluorescence intensity, uHTS; recombinant FAS-TE, OMFH fluorogenic substrate, fluorescence endpoint; inhibition, % at 15 µM; actives 0.67% (n = 360,000); AID 602261, 2012;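 active = compounds whose normalised, plate-corrected inhibition of enzyme fluorescence in the single-dose primary screen is 50% or more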
ADAM10 ctr – ADAM10 inhibitors, counter-screen for ADAM17 exosite inhibitor project, biochemical, FRET, human ADAM10; recombinant ADAM10, EDANS/DABCYL FRET peptide cleavage, 3 h; shares compounds with ADAM17 inh; actives 47% (n = 2,900); inhibition, % at 6.95 µM;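 active = mean inhibition over the triplicate runs exceeds the activity threshold set in the earlier primary screen, cut at about 20% in these data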
ADAM17 confirm – ADAM17 inhibitors, hit retest, confirmation, biochemical, QFRET peptide cleavage. recombinant ADAM17, EDANS/DABCYL QFRET peptide cleavage. shares compounds with ADAM17 inh. actives 65% (n = 2,900). inhibition, % at 6.95 µM;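 active = mean inhibition across replicates above the hit cutoff set in the primary screen, cut at about 8.5% in these data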
Each line names hits and unclear results; the compound was inactive in the other large screens (follow-up assays come after a bar, where shown).

Cc1ccc(C2C3=C(CC(C)(C)CC3=O)N=C3c4ccccc4C(=O)C32)cc1 (centres undefined)	ADAM17 inh 8.7 | ADAM10 ctr inactive | ADAM17 confirm inactive
COC(=O)C1=C(C)N=C2SCCC(=O)N2C1c1ccc(OC(=O)c2ccco2)cc1 (centres undefined)	ADAM17 inh 17 (no result: CaV13 FRET inh) | ADAM10 ctr inactive | ADAM17 confirm inactive
CCOC(=O)C1(C)CCCN1C(=O)c1cccs1 (centres undefined)	none (no result: Arr AP2 block)
Cc1cc(S(=O)(=O)N2CCC3(CC2)OCCN3S(=O)(=O)c2cccs2)ccc1F	ADAM17 inh 12 | ADAM10 ctr inactive | ADAM17 confirm 9.2
O=C(NNC(=S)NCc1ccccc1)c1cccc([N+](=O)[O-])c1	ADAM17 inh 13 | ADAM10 ctr inactive | ADAM17 confirm inactive
CCOC(=O)[C@]12CCCCC/C=C\1N(Cc1ccc(OC)cc1)C(=O)[C@H]2CC(=O)NCCC(C)C	none (no result: CaV13 FRET inh, Arr AP2 block, CendR NRP1 mod, FAS-TE inh)
CCCOc1ccc(F)cc1-c1cc(C(=O)NCc2cccc(C(F)(F)F)c2)[nH]n1	ADAM17 inh 9.7 (no result: Arr AP2 block) | ADAM10 ctr 22 | ADAM17 confirm 15
CC(C(=O)NCc1ccccc1)n1c(CSCCOc2ccccc2)nc2ccccc21 (centres undefined)	none (no result: Arr AP2 block, FAS-TE inh)
O=C(NCc1ccccc1)[C@H]1CCCN1C(=O)[C@H]1CCCN1C(=O)c1ccc(F)cc1	none (no result: Arr AP2 block, CendR NRP1 mod, FAS-TE inh)
NC(N)=NN=C(c1ccc(F)cc1)c1ccc(C(F)(F)F)cc1	none
COc1cc(/C=C2\SC(=S)N(Nc3ccccc3)C2=O)ccc1O	none
O=C(c1ccccc1)c1ccc(C(=O)N2CCN(c3ccc(O)cc3)CC2)cc1	ADAM17 inh 8.7 | ADAM10 ctr inactive | ADAM17 confirm inactive
O=C1NC(=S)NC1=Cc1ccco1	none
O=[N+]([O-])c1ccc(CN2[C@H](COCc3ccccc3)[C@@H](N3CCCC3)CS2(=O)=O)cc1	none (no result: CaV13 FRET inh, Arr AP2 block)
O=C1CC(N(CCc2ccccc2)C(=S)Nc2ccccc2)C(=O)N1c1ccccc1 (centres undefined)	ADAM17 inh 8.7 | ADAM10 ctr inactive | ADAM17 confirm 8.9
O=S1(=O)CC(N2CCCC2)CN1Cc1cn(Cc2ccccc2)nn1 (centres undefined)	none (no result: Arr AP2 block)
Cc1ccccc1OCc1nnc(SCC(=O)Nc2ccc3nc(SCC(=O)Nc4ccccc4)sc3c2)n1C	ADAM17 inh 11 | ADAM10 ctr inactive | ADAM17 confirm inactive
Cc1ccc(S(=O)(=O)N2C[C@@H](C)[C@]3(C2)[C@H](O)[C@H](OC(=O)NCc2ccccc2F)C[C@H]2C(=O)N(c4ccccc4)C(=O)[C@H]23)cc1	ADAM17 inh 9.2 (no result: Arr AP2 block) | ADAM10 ctr 37 | ADAM17 confirm 20
CCN(CC)C1Oc2cc3c(cc2C(c2cc(OC)c(OC)c(OC)c2)C1C)OCO3 (centres undefined)	ADAM17 inh 9.9 | ADAM10 ctr inactive | ADAM17 confirm 9.9
CC(C)C[C@@H]1COc2cc(Br)ccc2S(=O)(=O)N1Cc1cn(CCC2OCCO2)nn1	none (no result: CaV13 FRET inh, Arr AP2 block, CendR NRP1 mod, FAS-TE inh)
O=C(CSc1nc(O)c(-c2ccccc2)c(=O)[nH]1)N1CCOCC1	none
CCCCCCCCC(c1nc2ccccc2[nH]1)N1CCN=C(c2ccccc2)C1=O (centres undefined)	none (no result: Arr AP2 block)
C/C(CC(=O)Nc1ccc(Br)cc1)=N\NC(=O)c1cccc(O)c1	ADAM17 inh 10.0 | ADAM10 ctr inactive | ADAM17 confirm inactive
COc1ccc(S(=O)(=O)NCC2CCCN(Cc3cccnc3)C2)cc1 (centres undefined)	none
CC(C)(C)OC(=O)C[C@@H]1C/C=C\C[C@H](CC(=O)N[C@H](CO)Cc2ccccc2)C(=O)N2CCC[C@H]2COC1=O	ADAM17 inh 9.2 | ADAM10 ctr inactive | ADAM17 confirm 11
CCOc1cc(/C=C2\SC(=O)N=C2N)ccc1O	none
CC(C)(C)c1csc(NNC(=O)c2ccc(Br)cc2)n1	ADAM17 inh 8.7 | ADAM10 ctr inactive | ADAM17 confirm inactive
O=C1NC[C@H](Cc2ccc(O)cc2)N(C[C@@H]2CCCN2C[C@H](Cc2ccc(O)cc2)N2C[C@H](Cc3ccccc3)N(CCc3ccccc3)C(=O)C2=O)C1=O	ADAM17 inh 10 (no result: Arr AP2 block) | ADAM10 ctr inactive | ADAM17 confirm inactive
COC(=O)Cc1nnn2c1[C@H](C)[C@@H](OC)c1ccccc1-2	none (no result: Arr AP2 block, CendR NRP1 mod, FAS-TE inh)
COc1ccc(N2C(=O)c3n[nH]c(C(C)C)c3C2c2ccc(F)cc2)cc1 (centres undefined)	none (no result: Arr AP2 block, CendR NRP1 mod, FAS-TE inh)
CSCCC(NS(=O)(=O)c1ccc2c(c1)OCCO2)C(=O)N(C)Cc1ccccc1F (centres undefined)	none
CCCCNC(=O)C[C@@H]1C[C@@]2(C(=O)OC)CCCCC=C2N(CCC2=CCCCC2)C1=O	none (no result: Arr AP2 block)
S=C(NCc1ccccc1)NCc1cccc(CNC(=S)NCc2ccccc2)c1	ADAM17 inh 9.3 | ADAM10 ctr 22 | ADAM17 confirm 14
CCC(C)(C)c1ccc(OCCCC[n+]2cccc(C)c2)c(C(C)(C)CC)c1	ADAM17 inh 9.4 | ADAM10 ctr inactive | ADAM17 confirm inactive
C=CCC[C@@H](Cc1ccc(F)cc1)C(=O)OC[C@H](Cc1c[nH]c2ccccc12)NC(=O)[C@@H](CC=C)CC(=O)N[C@@H](CO)Cc1ccccc1	none
C[C@@H]1CN([C@H](C)CO)C(=O)c2cc(NC(=O)Cc3ccccc3)ccc2O[C@H]1CN(C)Cc1ccc(Oc2ccccc2)cc1	ADAM17 inh 9.2 | ADAM10 ctr 28 | ADAM17 confirm 19
COc1ccc(NC(=O)COc2ccccc2Cc2ccccc2)cc1S(N)(=O)=O	ADAM17 inh 11 | ADAM10 ctr inactive | ADAM17 confirm inactive

Screening data (PubChem)
